High-throughput results as filed in PubChem BioAssay.
Shown are actives, neighbours in structure and some others; about 3.8% of the full set was active somewhere.
DENV2 CPE – DENV2-induced cell death inhibition; CPE inhibition, % at 9.99 µM; DENV2-infected cells, cytopathic effect rescue, plate reader; AID 651640; 350,000 compounds, 1.7% hits; in the data active means CPE inhibition above about 20%, passing the limit was not always enough; tested in BHK-21 cells;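 further: 0% = median of neutral control wells and 100% = median of positive control wells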
SIRT5 block – sirtuin-5 (human) deacylase inhibition. Q9NXA8. Purified SirT5, succinyl-peptide AMC, trypsin-coupled fluorescence. inhibition, % at 15 µM. 330,000 compounds, 1.1% hits. AID 652115; in the data active means inhibition above about 15%
ARNT TACC3 PPI – ARNT/TACC3 interaction disruption; Q9Y6A5; 390,000 compounds, 0.66% hits; AlphaScreen His-ARNT PAS-B/GST-TACC3 binding, luminescence; TACC3 fragment carries E629A point mutation; AID 623870; inhibition, % at 9.99 µM;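 active means mean inhibition of replicates at least 50% and at least half of replicates each reaching 50%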;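 further: 0% = complete ARNT plus TACC3 wells and 100% = ARNT alone without TACC3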
FN deposit inh – fibronectin deposition inhibition; AH1F fibroblasts, Alexa488-fibronectin deposition fluorescence, overnight; inhibition, % at 12.6 µM; 350,000 compounds, 0.086% hits; AID 743247;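 active means mean inhibition across replicates of 30% or more, regardless of how many single replicates reach that level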;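 further: positive control wells lacked labelled fibronectin entirely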
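Assay system: AH1F fibroblasts assembling fluorescent fibronectin matrix; Amount: 10000 AH1F cells per well; Buffer or medium: DMEM, 2% serum; Probe or stimulus: Alexa488-fibronectin, 24 nM final in well; Doses: single compound dose, delivered by pin transfer; Incubation: 1 h adhesion, overnight exposure; Measured by: fluorescence 485/525 nm; Read-out: fibronectin deposition inhibition.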
Xi reactivation – X-chromosome reactivation activator. AID 743238. XiGFP mouse fibroblasts, % GFP-positive cells imaging, 3 d; cells co-treated with 5-aza-dC sensitizer; scaled so ellipticine positive control = 100%. activation, % at 7.58 µM. 360,000 compounds, 0.055% hits;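 active means mean normalized replicate activation at least 10% and every replicate at or above 10%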;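 further: 0% = median of on-plate neutral control wells and 100% = ellipticine 6 µM median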
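System: 68-5-11 XiGFP fibroblast line; Timing: 3 days compound exposure; Compound dosing: one concentration, pinned; Benchmarks: positive control ellipticine, 6 µM final; Buffer or medium: DMEM containing 5-aza-dC.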
FGF22 binding – FGF22 (human) thermal shift binding | Q9HCT0 | 340,000 compounds, 1.5% hits | activity (Tm shift, normalised), % at 9.99 µM | recombinant FGF22 thermal shift, SYPRO orange fluorescence; percent of sucrose octasulfate shift, DMSO zero | AID 651658;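 active means mean Tm shift, scaled 0 neutral to 100 positive control, at about 1.3% or above, every replicate too, limit read from the data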
Target sequence (Q9HCT0 whole entry, looked up): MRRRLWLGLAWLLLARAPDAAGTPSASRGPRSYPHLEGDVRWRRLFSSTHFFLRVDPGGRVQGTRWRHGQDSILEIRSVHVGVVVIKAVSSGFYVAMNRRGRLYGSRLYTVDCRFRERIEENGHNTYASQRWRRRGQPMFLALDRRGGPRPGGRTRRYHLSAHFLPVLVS
Starred values were filed as active, the others as inactive; · = no result shown.

SMILES	DENV2 CPE	SIRT5 block	ARNT TACC3 PPI	FN deposit inh	Xi reactivation	FGF22 binding
COc1cc(/C=C/C(=O)NC(=O)c2ccccc2O)ccc1OC(C)=O	73*	·	1	·	·	1
Cc1cc[n+](CC(=O)c2ccc3c(c2)OCCO3)cc1	·	-2	-2	-2	0	44*
O=C(Cc1cccc(NC(=O)C2CCCN(C(=O)C3CC3)C2)c1)Nc1cccc(C(=O)N2CCCCC2)c1 (configuration not stated)	59*	0	-1	3	·	1
Cc1noc(C)c1NC(=O)N(C)C[C@H]1Oc2ccc(NC(=O)Cc3ccccc3)cc2CC(=O)N([C@H](C)CO)C[C@@H]1C	-6	-1	-8	-2	0	0
COc1ccc(C(=O)N[C@H](C(=O)Nc2ccc(S(=O)(=O)N3CCOCC3)cc2)C(C)C)cc1	-1	·	18	-9	1	0
CCC(=O)Nc1ccc2c(c1)C(=O)N(C)C[C@H](OC)[C@@H](C)CN(C(=O)CN1CCOCC1)[C@@H](C)CO2	·	·	·	-14	0	·
Cc1noc(C)c1S(=O)(=O)N(C)C[C@@H]1Oc2c(NC(=O)C3CC3)cccc2C(=O)N([C@@H](C)CO)C[C@@H]1C	-8	3	-4	·	0	0
CCN(C[C@H]1N[C@@](Cc2ccccc2)(C(=O)OC)[C@H]2C(=O)N(C)C(=O)[C@@H]12)S(=O)(=O)c1ccc(OC(F)(F)F)cc1	84*	6	-2	1	0	-1
CN(C[C@@H]1[C@@H](c2ccccc2)[C@H](CO)N1C(=O)C1CC1)C(=O)c1ccccn1	54*	·	1	3	0	·
Cc1ncc[nH]1	57*	·	·	·	·	0
C[C@@H](CO)NC(=O)c1nc[nH]c1C(=O)N[C@H](C)c1ccccc1	4	·	·	-4	0	43*
COc1ccc(N(CC(=O)NCCSc2ccccc2)S(=O)(=O)c2ccccc2)c(OC)c1	88*	1	0	5	0	0
CCCNC(=O)N1C[C@@H](O)COC[C@@H]2O[C@H](CC(=O)N3CCC(Cc4ccccc4)CC3)CC[C@H]21	0	23*	3	-7	0	0
CN1c2ccc(-c3ccc(C#N)cc3)cc2[C@@H]2[C@@H](CCN2C(=O)c2cccc(F)c2)[C@H]1CO	4	-5	-34	-11	0	0
Cc1ncc([N+](=O)[O-])n1CC(=O)Nc1ccc(F)c(F)c1	35*	1	-11	-2	0	0
COC(=O)c1cc(S(=O)(=O)NCc2ccccc2)c[nH]1	-2	-4	0	4	0	0
Cc1ccc(Cl)cc1N1CCN(C(=O)c2ccc3nc[nH]c3c2)CC1	0	1	12	1	0	0
Cc1ccc(S(=O)(=O)Nc2c(O)c3ccccc3oc2=O)cc1	0	-5	-12	14	0	0
Oc1ccc(C[C@H]2CNC(=S)N2CC2CCCN2C[C@H](Cc2ccc(O)cc2)N2C[C@H](Cc3ccc(O)cc3)N(CC3CCCCCC3)C2=S)cc1 (some centres not stated)	-8	17*	-4	·	0	0
Cc1noc(C)c1NC(=O)N(C)C[C@@H]1OCCCC[C@H](C)Oc2ccc(NC(=O)CCC(F)(F)F)cc2C(=O)N([C@@H](C)CO)C[C@H]1C	-11	-11	-6	·	-1	0
COc1ccc(C(CC(=O)Nc2ccc(C)cn2)N2Cc3ccccc3C2=O)cc1 (configuration not stated)	-3	4	35*	-3	0	-1
Cc1ccc(O)c(N=Cc2cc(Cc3ccccc3)cc([N+](=O)[O-])c2O)c1	-2	-4	-1	·	0	43*
CSc1nc2ccc(NC(=O)C3=NN(c4ccccc4)C(=O)CC3)cc2s1	4	0	10	-1	0	0
